Experimental findings from ChEMBL document CHEMBL4376835, “Discovery of Nonpungent Transient Receptor Potential Vanilloid 1 (TRPV1) Agonist as Strong Topical Analgesic” (J Med Chem, 2020) are described below.

SMILES strings stand for the structures. The source made the active and inactive calls. A value given as a limit tells only on which side of the number the result lay.

A short description of data set [1]: Systemic drug absorption in porcine skin assessed as drug accumulation in acceptor Franz cell applied topically as carbopol-gel with 1% formulation measured for 8 hrs by Franz diffusion cell based in vitro transdermal delivery test. It is filed as ADME, tissue-based, Sus scrofa, Zone of skin. To be noted: pig.
Data set [2] is described as follows: Toxicity in po dosed ICR mouse administered as single dose. The data set is classed as organism-based. As to conditions: in vivo.
The test system of data set [3] is Mus musculus. The experiment in a line: Induction of hypothermia in ICR mouse assessed as decrease in body temperature at 3 mg/kg, ip measured after 30 mins. It is filed as functional, organism-based.
A short description of data set [4]: Drug uptake in porcine skin assessed as dermal accumulation applied topically as carbopol-gel with 1% formulation measured for 8 hrs by Franz diffusion cell based in vitro transdermal delivery test. The data set is classed as ADME, tissue-based, Sus scrofa, Zone of skin. As to conditions: pig.
Data set [5] in a line: Toxicity in ip dosed ICR mouse administered as single dose. It is filed as organism-based. To be noted: in vivo.
Data set [6] can be described thus: Toxicity in ICR mouse assessed as skin irritation by measuring ear scratching administered topically and measured for 30 mins. To be noted: in vivo, topical_or_ocular, 0.5 h. An outline of the steps:
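Ear scratching test: a solution of the agent was applied to mouse ears, and scratching movements were counted over the following 30 min.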

Data set [7] is described as follows: Toxicity in ICR mouse assessed as ear edema administered topically and measured after 30 mins. To be noted: in vivo, topical_or_ocular, 0.5 h. An outline of the steps:
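Ear swelling test: a solution of the agent was applied to mouse ears, and ear punch biopsies were collected 30 min later and weighed.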

Data set [8] addresses T1, Transient receptor potential cation channel subfamily V member 3 (Mus musculus) (UniProt Q8K424).
T1 sequence (whole entry): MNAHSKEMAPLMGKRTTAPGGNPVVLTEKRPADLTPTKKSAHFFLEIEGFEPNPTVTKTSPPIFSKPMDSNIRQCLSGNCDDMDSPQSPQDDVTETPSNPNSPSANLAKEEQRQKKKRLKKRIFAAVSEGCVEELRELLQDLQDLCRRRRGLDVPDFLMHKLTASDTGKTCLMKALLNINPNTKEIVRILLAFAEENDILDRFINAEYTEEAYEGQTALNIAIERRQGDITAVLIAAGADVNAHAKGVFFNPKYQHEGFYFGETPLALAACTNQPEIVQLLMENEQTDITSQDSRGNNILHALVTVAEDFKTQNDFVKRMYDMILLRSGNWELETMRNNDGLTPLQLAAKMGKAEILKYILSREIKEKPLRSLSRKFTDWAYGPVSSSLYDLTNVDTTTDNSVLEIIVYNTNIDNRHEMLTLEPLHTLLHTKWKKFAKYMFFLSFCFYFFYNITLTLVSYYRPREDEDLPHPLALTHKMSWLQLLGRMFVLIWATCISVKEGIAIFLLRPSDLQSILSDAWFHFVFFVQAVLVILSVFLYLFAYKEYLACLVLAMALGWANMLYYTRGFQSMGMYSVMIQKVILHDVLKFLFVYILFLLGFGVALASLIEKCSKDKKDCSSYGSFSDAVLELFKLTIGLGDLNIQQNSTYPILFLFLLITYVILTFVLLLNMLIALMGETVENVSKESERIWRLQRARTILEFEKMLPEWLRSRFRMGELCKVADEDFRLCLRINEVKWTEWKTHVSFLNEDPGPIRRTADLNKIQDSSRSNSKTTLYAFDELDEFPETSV
The experiment in a line: Agonist activity at mouse TRPV3 expressed in HEK293 cells assessed as increase in calcium influx at 10 uM incubated for 1 min by Fluo-4-AM dye based FLIPR assay. It is filed as cell-based.

The subject of data set [9] is Mus musculus. Nature of the data set: Analgesic activity in ip dosed formalin-induced nociception ICR mouse model assessed as reduction in pain behaviour by measuring less licking of formalin injected hind paw pretreated with compound 30 mins prior to formalin induction by formalin test. The data set is classed as functional. The procedure, abridged:
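Mice were dosed i.p. with 0.1–10 mg/kg, with vehicle and gabapentin (50, 100 mg/kg i.p.) arms. 2% formalin was injected into the dorsal hindpaw, and paw-licking time was recorded for the first phase (5 min) and the second phase (20–30 min). ED50 was taken from the dose–response. Mean±SEM, n=8.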

Data set [10] deals with Rattus norvegicus. Nature of the data set: Analgesic activity in ip dosed L5/L6 spinal nerve ligation-induced neuropathic pain Sprague-Dawley rat model assessed as increase in paw withdrawal threshold in response to von frey filament compound administered at day 14 after ligation and measured up to 1.5 hrs after drug dosing by up and down method. It is filed as functional. The procedure, abridged:
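Rat spinal nerve ligation model of neuropathic pain. Compound was given i.p. at 1, 2, 5 or 10 mg/kg; a gabapentin 65 mg/kg i.p. arm and a saline i.p. arm were run alongside. Von Frey withdrawal thresholds were taken pre-surgery and on days 1, 7 and 14, then at 0.5, 1 and 1.5 h post-dose. Mean±SEM, n=7-8.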

The target of data set [11] is Transient receptor potential cation channel subfamily M member 8 (Mus musculus) (UniProt Q8R4D5). Nature of the data set: Agonist activity at mouse TRPM8 expressed in HEK293 cells assessed as increase in calcium influx at 1 uM incubated for 1 min by Fluo-4-AM dye based FLIPR assay. It is filed as cell-based.
Transient receptor potential cation channel subfamily M member 8 (Mus musculus), sequence (Q8R4D5 whole entry): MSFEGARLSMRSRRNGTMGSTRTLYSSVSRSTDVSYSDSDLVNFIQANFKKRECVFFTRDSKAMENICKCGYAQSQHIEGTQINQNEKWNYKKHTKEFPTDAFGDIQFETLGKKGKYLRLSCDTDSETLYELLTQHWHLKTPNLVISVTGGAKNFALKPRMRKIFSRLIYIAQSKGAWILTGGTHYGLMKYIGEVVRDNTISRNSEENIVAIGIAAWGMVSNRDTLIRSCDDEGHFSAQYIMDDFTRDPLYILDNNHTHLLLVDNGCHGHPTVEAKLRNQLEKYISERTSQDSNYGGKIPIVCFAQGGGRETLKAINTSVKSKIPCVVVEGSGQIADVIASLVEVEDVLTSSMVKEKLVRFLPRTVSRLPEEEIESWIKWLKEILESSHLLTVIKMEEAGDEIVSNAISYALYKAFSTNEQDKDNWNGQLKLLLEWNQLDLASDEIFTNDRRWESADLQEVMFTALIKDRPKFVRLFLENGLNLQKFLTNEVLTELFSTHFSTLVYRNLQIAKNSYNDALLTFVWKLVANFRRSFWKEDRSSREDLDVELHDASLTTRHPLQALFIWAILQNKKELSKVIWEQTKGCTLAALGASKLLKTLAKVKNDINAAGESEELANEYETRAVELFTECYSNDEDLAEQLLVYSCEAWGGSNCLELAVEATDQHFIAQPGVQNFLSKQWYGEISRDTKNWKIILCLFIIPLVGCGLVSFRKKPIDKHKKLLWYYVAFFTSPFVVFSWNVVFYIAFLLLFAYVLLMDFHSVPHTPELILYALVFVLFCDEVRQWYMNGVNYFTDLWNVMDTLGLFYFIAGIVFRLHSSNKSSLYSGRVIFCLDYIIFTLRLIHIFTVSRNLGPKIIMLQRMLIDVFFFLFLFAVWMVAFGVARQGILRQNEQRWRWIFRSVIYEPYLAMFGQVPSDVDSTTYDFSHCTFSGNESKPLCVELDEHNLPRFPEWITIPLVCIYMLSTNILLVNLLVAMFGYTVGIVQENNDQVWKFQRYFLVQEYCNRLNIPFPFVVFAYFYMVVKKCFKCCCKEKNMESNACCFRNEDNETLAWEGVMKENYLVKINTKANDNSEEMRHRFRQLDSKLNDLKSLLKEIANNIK
Data set [12] deals with Transient receptor potential cation channel subfamily A member 1 (Mus musculus) (UniProt Q8BLA8). The experiment in a line: Agonist activity at mouse TRPA1 expressed in HEK293 cells assessed as increase in calcium influx at 1 uM incubated for 1 min by Fluo-4-AM dye based FLIPR assay. It is filed as cell-based. An outline of the steps:
(§1)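 Intracellular calcium influx read by FLIPR in cells individually transfected with TRPV1, hTRPA1, mTRPA1, mTRPV3 or mTRPM8. Each transfected line was also challenged with its own reference TRP-family agonist as a responsiveness check.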

Data set [13] concerns the target Transient receptor potential cation channel subfamily A member 1 (Homo sapiens) (UniProt O75762). The experiment in a line: Agonist activity at human TRPA1 expressed in HEK293 cells assessed as increase in calcium influx at 100 uM incubated for 1 min by Fluo-4-AM dye based FLIPR assay. It is filed as cell-based. The procedure, abridged:
as §1

Transient receptor potential cation channel subfamily A member 1 (Mus musculus), sequence (Q8BLA8 whole entry): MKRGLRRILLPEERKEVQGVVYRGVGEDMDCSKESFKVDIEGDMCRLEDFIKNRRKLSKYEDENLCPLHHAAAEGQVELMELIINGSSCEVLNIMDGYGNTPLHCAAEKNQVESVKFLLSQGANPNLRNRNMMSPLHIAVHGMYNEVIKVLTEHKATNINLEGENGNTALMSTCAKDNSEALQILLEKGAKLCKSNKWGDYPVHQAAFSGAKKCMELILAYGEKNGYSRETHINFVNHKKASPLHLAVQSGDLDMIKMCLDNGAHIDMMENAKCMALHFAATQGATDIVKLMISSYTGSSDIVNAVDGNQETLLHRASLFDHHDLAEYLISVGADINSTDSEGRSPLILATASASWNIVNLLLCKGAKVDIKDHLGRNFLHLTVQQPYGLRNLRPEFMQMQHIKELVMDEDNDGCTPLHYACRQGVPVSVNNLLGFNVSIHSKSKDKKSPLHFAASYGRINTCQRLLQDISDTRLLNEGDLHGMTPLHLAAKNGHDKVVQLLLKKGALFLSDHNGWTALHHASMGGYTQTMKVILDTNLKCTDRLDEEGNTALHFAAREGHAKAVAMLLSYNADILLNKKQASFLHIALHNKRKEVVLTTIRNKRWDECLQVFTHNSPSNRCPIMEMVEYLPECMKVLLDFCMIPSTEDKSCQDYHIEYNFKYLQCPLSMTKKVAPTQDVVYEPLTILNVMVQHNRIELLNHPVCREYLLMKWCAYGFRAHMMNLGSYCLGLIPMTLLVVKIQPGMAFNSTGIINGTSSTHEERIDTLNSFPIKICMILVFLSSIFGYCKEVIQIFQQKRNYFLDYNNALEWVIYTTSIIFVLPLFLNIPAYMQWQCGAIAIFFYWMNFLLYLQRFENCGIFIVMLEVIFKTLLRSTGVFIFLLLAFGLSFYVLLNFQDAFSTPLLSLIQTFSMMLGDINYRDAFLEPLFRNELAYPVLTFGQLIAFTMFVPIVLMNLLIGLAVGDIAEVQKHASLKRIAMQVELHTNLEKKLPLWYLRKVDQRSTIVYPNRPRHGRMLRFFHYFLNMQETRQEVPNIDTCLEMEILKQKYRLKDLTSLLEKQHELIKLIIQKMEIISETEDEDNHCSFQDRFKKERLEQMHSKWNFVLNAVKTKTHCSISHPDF
Transient receptor potential cation channel subfamily A member 1 (Homo sapiens), sequence (O75762 whole entry): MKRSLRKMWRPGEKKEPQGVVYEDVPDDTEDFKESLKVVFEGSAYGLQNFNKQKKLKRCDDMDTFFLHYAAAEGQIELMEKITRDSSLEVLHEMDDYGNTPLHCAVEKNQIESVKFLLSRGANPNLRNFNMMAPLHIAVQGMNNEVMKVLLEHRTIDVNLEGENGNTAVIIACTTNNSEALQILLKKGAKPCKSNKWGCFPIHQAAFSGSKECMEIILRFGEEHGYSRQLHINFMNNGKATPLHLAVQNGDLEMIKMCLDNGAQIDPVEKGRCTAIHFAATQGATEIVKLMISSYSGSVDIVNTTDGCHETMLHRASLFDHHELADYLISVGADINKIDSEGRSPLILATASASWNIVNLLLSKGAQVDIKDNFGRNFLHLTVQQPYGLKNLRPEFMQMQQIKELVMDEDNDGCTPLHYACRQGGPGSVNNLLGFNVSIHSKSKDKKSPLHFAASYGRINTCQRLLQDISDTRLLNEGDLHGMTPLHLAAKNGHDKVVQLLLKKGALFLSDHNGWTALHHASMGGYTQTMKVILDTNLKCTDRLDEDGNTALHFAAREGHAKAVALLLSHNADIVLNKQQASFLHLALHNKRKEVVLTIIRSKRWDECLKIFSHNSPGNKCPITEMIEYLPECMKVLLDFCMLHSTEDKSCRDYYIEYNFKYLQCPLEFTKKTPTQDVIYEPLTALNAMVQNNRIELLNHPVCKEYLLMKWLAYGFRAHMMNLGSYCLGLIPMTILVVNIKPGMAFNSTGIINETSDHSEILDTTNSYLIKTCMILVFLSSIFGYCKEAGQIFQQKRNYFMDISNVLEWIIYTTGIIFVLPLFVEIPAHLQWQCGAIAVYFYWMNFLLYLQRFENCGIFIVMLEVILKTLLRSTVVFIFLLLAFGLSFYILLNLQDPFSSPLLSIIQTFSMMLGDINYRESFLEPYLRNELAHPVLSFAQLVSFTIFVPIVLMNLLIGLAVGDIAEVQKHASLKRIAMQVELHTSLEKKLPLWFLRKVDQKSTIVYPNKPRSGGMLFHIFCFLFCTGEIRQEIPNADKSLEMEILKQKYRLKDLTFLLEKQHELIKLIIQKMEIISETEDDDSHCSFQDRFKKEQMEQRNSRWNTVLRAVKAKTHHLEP

The LD50 is the dose expected to kill half of the subjects tested. Low values mean a more toxic substance, high ones a less toxic substance. For the molecule `COc1cc(CNC(=O)CCCC/C=C/C(C)C)ccc1O` [CAPSAICIN], in data set [1], the Drug absorption entry is on record as “Active”. In addition, the LD50 in [2] was determined as 119 mg/kg; in data set [5] it was 7.5 mg/kg. Also, the outcome in [3] was Active. Also, the Drug uptake entry in data set [4] is reported as “Active”. Further, the Activity entry in data set [6] and in data set [7] was “Toxic” in each case.

On to `CC12CCC(CC1=O)C2(C)C` (stereo not drawn), for which the result in data set [8] was Active.

One may read the ED50 as the dose that gives a 50% effect, or the effect in half of the subjects. Regarding `NCC1(CC(=O)O)CCCCC1` [GABAPENTIN], the ED50 in [9] is no less than 40 mg/kg; in data set [10] it was no less than 30 mg/kg.

`CC1CCC(C(C)C)C(O)C1` (stereo not drawn): the result in [11] was Active.

In the case of `O=C/C=C/c1ccccc1`, the result in [12] and in data set [13] was Active.
